# The sample as a whole holds a higher share of hits than the screen did.
# A1 apoptosis 2 – A1 inhibitors via caspase activation, primary screen, cell-based, luminescence, HTS, two replicates; caspase activation, % (test concentration not listed); MEF A1-2A-BIM cells, caspase-Glo luminescence, 3 h; percent of clofoctol response, DMSO zero; 24,000 tested, under 10 active; in the data active = caspase activation above about 5.9%; inconclusive = no clear call, values can overlap the other calls; inactive = below about 2.2%
#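 Test system – A1-2A-BIM-expressing MEF cells · Input – 2500 cells/well · Medium – RPMI-1640 growth medium with 10% FBS · Compound dosing – 50 nL pinned compound · Timing – 3 h compound exposure at 37 °C · Technique – Caspase-Glo luminescence (DEVD substrate) · Evaluation – Caspase-3/7 activity from luminescence increase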
# INS-1E ATP HTS – protection of INS-1E cells from cytokine death, primary screen, ATP luminescence, single point | INS-1E cytokine-induced death, 48 h; normalised: neutral wells 0, positive control 100 | protection from cytokine-induced ATP loss, % at 10 µM | 0.1% of 20,000 active | AID 488910, 2010;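 active = mean replicate protection from cytokine-induced ATP loss at least 50% and at least 75% of replicates each reaching 50%; inconclusive = meets only one of the two criteria, mean or replicate share; inactive = fails both the mean and replicate share criteria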
#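 Assay system – rat INS-1E insulinoma cell line · Quantity – 8000 cells per well · Buffer or medium – RPMI without phenol red, 5% FBS · Schedule – 48 h co-treatment, 10 min post-lysis read · Technique – luminescent ATP assay (CellTiter-Glo)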
# T cruzi intra – inhibitors of intracellular Trypanosoma cruzi, primary screen, cell-based, plate reader, single point, set 2 | AID 651903, 2012 | 4.9% of 22,000 active | intracellular Trypanosoma cruzi in host cells | activity score (inhibition), % at 5.01 µM; in the data active = activity score above about 55%; inconclusive = no clear call, values can overlap the other calls;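 note: parasites and compound incubated about four days before reading; 0% = median of neutral control wells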
# Active calls of the source: *; ? = inconclusive; · = no result shown.
SMILES,A1 apoptosis 2,INS-1E ATP HTS,T cruzi intra
Cc1ccc(S(=O)(=O)N(C)C[C@H]2Oc3c(NC(=O)c4nc5ccccc5s4)cccc3C(=O)N([C@H](C)CO)C[C@H]2C)cc1,·,4.2,16.0
Cc1noc(C)c1S(=O)(=O)Nc1ccc2c(c1)C(=O)N([C@H](C)CO)C[C@@H](C)[C@H](CN(C)C(=O)Nc1ccc(C(F)(F)F)cc1)OCCCC[C@@H](C)O2,-1.3,·,·
CC1(C)COC(CCC/C=N/NC(=O)c2ccccc2O)OC1,1.0,-11.4,-10.2
Cc1ccc(S(=O)(=O)N(C)C[C@H]2Oc3c(NC(=O)Nc4ccc(C(F)(F)F)cc4)cccc3C(=O)N([C@H](C)CO)C[C@H]2C)cc1,·,-35.5,37.6
O=C(NCCN1CCOCC1)[C@@]1(Cc2ccccc2)N=C(c2ccc(OCCCO)cc2)O[C@H]1c1ccccc1,0.4,·,·
COc1ccc(NC(=O)Nc2cccc3c2O[C@@H](CN(C)C(=O)Nc2c(C)noc2C)[C@H](C)CN([C@@H](C)CO)C3=O)cc1,0.3,3.0,-19.3
C[C@H]1CN([C@@H](C)CO)C(=O)Cc2cc(NC(=O)Nc3ccc(F)cc3)ccc2O[C@H]1CN(C)Cc1ccc(Cl)c(Cl)c1,2.0,-51.9,64.0*
COc1ccc(/C=N/NC(=O)CCCCC(=O)NO)cc1OC,·,7.0,-21.8
Cc1ccc(S(=O)(=O)Nc2ccc3c(c2)CC(=O)N([C@H](C)CO)C[C@H](C)[C@@H](CN(C)Cc2ccc(C(=O)Nc4ccccc4N)cc2)O3)cc1,-1.2,·,·
O=C(N/N=C/c1ccccc1)c1ccccc1O,-4.8,15.4,-28.4
C[C@@H]1CCCCO[C@@H](CN(C)C(=O)Nc2ccc(C(F)(F)F)cc2)[C@@H](C)CN([C@H](C)CO)C(=O)c2cc(NC(=O)Nc3ccc4c(c3)OCO4)ccc2O1,0.8,4.5,66.7*
Cc1ccc(S(=O)(=O)Nc2ccc3c(c2)CC(=O)N([C@H](C)CO)C[C@@H](C)[C@@H](CN(C)S(=O)(=O)c2cccs2)O3)cc1,-0.2,-10.4,67.6*
C[C@@H]1CN([C@H](C)CO)C(=O)Cc2cc(NC(=O)Cc3cn(C)c4ccccc34)ccc2O[C@H]1CN(C)Cc1ccncc1,-1.7,14.1,-15.0
O=C(NO)c1cccc(C(=O)N/N=C/c2ccc(N3CCCC3)cc2)c1,-5.0,-3.6,-12.1
C[C@H]1CN([C@@H](C)CO)C(=O)c2cccc(NC(=O)c3ccncc3)c2O[C@@H]1CN(C)Cc1ccc2c(c1)OCO2,-0.2,-5.3,78.2*
C[C@@H]1CCCCO[C@H](CN(C)C(=O)Nc2ccc(F)cc2)[C@@H](C)CN([C@H](C)CO)C(=O)c2cc(NC(=O)Nc3ccc(F)cc3)ccc2O1,0.2,-3.2,59.3*
O=C(CCCCCCC(=O)Nc1ccccc1O)N/N=C/c1cccc(O)c1,-0.1,-1.7,-3.0
C[C@@H]1CCCCO[C@H](CN(C)CC2CCCCC2)[C@@H](C)CN([C@H](C)CO)C(=O)c2cc(NC(=O)Nc3ccc(F)cc3)ccc2O1,0.2,-23.3,66.8*
Cc1noc(C)c1S(=O)(=O)Nc1ccc2c(c1)CC(=O)N([C@@H](C)CO)C[C@H](C)[C@@H](CN(C)Cc1ccc(-c3ccccc3)cc1)O2,0.1,-3.5,66.2*
Cc1ccc(S(=O)(=O)N(C)C[C@H]2Oc3c(NC(=O)c4ccc(-c5nccs5)cc4)cccc3C(=O)N([C@@H](C)CO)C[C@H]2C)cc1,·,0.1,26.4
CC(C)(C)OC(=O)NC/C=N/NC(=O)CCCCCCC(=O)O,0.6,11.3,-16.9
O=S(=O)(N[C@@H]1CCN(Cc2ccc(OCCO)cc2)C1)c1cc(C(F)(F)F)ccc1Cl,0.4,·,·
O=C(O)CCCCCC(=O)NN=C1CCCCCCC1,0.0,0.5,-12.0
C[C@H]1CN([C@@H](C)CO)C(=O)c2cccc(NC(=O)Nc3ccc(C(F)(F)F)cc3)c2O[C@@H]1CN(C)Cc1ccc2c(c1)OCO2,·,-12.6,52.5
COC(=O)CCCCCCC(=O)N/N=C/[C@H](O)[C@@H](O)[C@H](O)[C@H](O)CO,-0.3,4.5,-13.9
SMILES,A1 apoptosis 2,INS-1E ATP HTS,T cruzi intra
CC(C)NC(=O)N(C)C[C@H]1Oc2ccc(NC(=O)Nc3ccc(C(F)(F)F)cc3)cc2CC(=O)N([C@@H](C)CO)C[C@@H]1C,·,-1.1,-4.0
C[C@@H]1CN([C@@H](C)CO)C(=O)c2cccc(NC(=O)CCCCCC(=O)Nc3ccccc3N)c2O[C@@H]1CN(C)Cc1ccc(Oc2ccccc2)cc1,·,13.7,59.0*
C[C@@H]1CN([C@@H](C)CO)C(=O)c2cc(NC(=O)Cc3cn(C)c4ccccc34)ccc2O[C@@H]1CN(C)Cc1ccc(Cl)c(Cl)c1,-1.0,-32.6,10.6
C[C@H]1CN([C@@H](C)CO)C(=O)c2cc(NC(=O)Nc3ccc(C(F)(F)F)cc3)ccc2O[C@@H]1CN(C)S(=O)(=O)c1cccs1,·,-12.5,1.7
COC(=O)CCCCCCC(=O)N/N=C/c1cc(O)ccc1Br,-0.7,33.1,23.0
Cc1ccc(S(=O)(=O)N(C)C[C@@H]2Oc3c(NC(=O)CCCCCC(=O)Nc4ccccc4N)cccc3C(=O)N([C@H](C)CO)C[C@@H]2C)cc1,-0.5,-3.1,72.7*
C[C@H](CO)N1C[C@H](C)[C@@H](CN(C)Cc2ccc(-c3ccccc3)cc2)Oc2ccc(NC(=O)NC3CCCCC3)cc2CC1=O,-0.9,·,·
Cc1ccc(S(=O)(=O)N(C)C[C@H]2Oc3c(NC(=O)Nc4ccc(C(F)(F)F)cc4)cccc3C(=O)N([C@@H](C)CO)C[C@H]2C)cc1,-1.0,-106.7,78.8*
C[C@@H]1CN([C@@H](C)CO)C(=O)Cc2cc(NC(=O)Nc3cccc4ccccc34)ccc2O[C@@H]1CN(C)Cc1ccc2c(c1)OCO2,-0.2,-15.9,53.1
C[C@H](CO)N1C[C@H](C)[C@H](CN(C)S(=O)(=O)c2cn(C)cn2)Oc2ccc(NC(=O)c3ccncc3)cc2CC1=O,0.3,-2.6,-5.7
C[C@@H]1CN([C@@H](C)CO)C(=O)Cc2cc(NC(=O)Nc3ccc(F)cc3)ccc2O[C@@H]1CN(C)Cc1ccc(Cl)c(Cl)c1,0.1,1.0,66.6*
C[C@@H]1CN([C@@H](C)CO)C(=O)c2cc(NC(=O)C3CC3)ccc2O[C@@H]1CN(C)Cc1ccc2c(c1)OCO2,·,-7.2,-7.6
C[C@H]1CN([C@@H](C)CO)C(=O)Cc2cc(NC(=O)Nc3ccc(C(F)(F)F)cc3)ccc2O[C@H]1CN(C)Cc1ccc(C(F)(F)F)cc1,·,-90.2,82.2*
C[C@H]1CN([C@@H](C)CO)C(=O)c2cccc(NC(=O)c3ccncc3)c2O[C@H]1CN(C)Cc1ccc2c(c1)OCO2,-0.7,0.7,62.3*
C[C@@H]1CN([C@H](C)CO)C(=O)c2cccc(NC(=O)c3ccc(-c4nccs4)cc3)c2O[C@@H]1CN(C)Cc1ccc(-c2ccccc2)cc1,-1.5,-42.9,41.9
C[C@H](CO)N1C[C@H](C)[C@H](CN(C)Cc2ccc(C(F)(F)F)cc2)Oc2c(NC(=O)Nc3ccc4c(c3)OCO4)cccc2C1=O,·,-18.6,19.6
C[C@H]1CN([C@@H](C)CO)C(=O)Cc2cc(NC(=O)C3CCCCC3)ccc2O[C@@H]1CN(C)Cc1ccc(-c2ccccc2)cc1,·,-39.5,60.1*

# Screens deposited in PubChem BioAssay by Broad Institute.
